In brackets after ≈: the same amount, converted by molar mass. Values belong to the compound of their own block, whether it stands above or below them.
Columns and labels:
[1] = Ratio of drug level in brain to plasma in rat at 10 mg/kg, po after 30 mins; format: ADME, organism-based; parameters: dose 10 mg/kg, route oral; details: read-out: BPR
[2] = Plasma concentration in rat at 10 mg/kg, po after 30 mins; format: ADME, organism-based; parameters: dose 10 mg/kg, route oral
[3] = Drug level in rat brain at 10 mg/kg, po after 30 mins; format: ADME, organism-based; parameters: dose 10 mg/kg, route oral; details: read-out: Drug uptake
[4] = Selectivity index, ratio of IC50 for rat PDE10A to IC50 for human PDE2A
[5] = molecular target: T1, cAMP and cAMP-inhibited cGMP 3',5'-cyclic phosphodiesterase 10A (Rattus norvegicus, UniProt Q9QYJ6); test: Inhibition of rat PDE10A expressed in Sf9 cells incubated for 60 mins using [3H]-cAMP substrate by scintillation counting method
T1 sequence (Q9QYJ6 whole entry): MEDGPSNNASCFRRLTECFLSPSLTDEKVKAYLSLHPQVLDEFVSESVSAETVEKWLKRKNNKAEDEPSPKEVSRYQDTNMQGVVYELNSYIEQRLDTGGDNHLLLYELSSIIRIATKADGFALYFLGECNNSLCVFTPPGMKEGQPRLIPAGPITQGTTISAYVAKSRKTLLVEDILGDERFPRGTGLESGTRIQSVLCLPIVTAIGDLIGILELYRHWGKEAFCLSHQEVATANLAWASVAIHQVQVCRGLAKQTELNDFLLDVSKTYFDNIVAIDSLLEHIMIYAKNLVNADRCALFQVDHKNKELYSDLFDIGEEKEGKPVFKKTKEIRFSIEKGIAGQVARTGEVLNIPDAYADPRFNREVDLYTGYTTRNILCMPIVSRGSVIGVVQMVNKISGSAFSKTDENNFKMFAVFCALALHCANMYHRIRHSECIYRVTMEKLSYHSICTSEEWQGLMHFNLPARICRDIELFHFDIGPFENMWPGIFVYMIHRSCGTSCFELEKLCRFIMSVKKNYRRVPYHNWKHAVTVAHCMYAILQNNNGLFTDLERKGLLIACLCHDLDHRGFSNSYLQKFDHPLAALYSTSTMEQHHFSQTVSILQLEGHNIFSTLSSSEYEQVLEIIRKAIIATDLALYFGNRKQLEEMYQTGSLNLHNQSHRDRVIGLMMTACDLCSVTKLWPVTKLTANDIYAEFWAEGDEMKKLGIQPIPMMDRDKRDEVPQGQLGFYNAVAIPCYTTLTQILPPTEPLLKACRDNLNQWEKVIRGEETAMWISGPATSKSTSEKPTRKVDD

[6] = Stability in human liver microsomes assessed as parent compound remaining after 15 mins; format: ADME; details: read-out: Stability
In short: (§1)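 Incubated with human or rat liver microsomes for 15 min. Result is the percent of parent compound remaining.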

[7] = Stability in rat liver microsomes assessed as parent compound remaining after 15 mins; format: ADME; details: read-out: Stability; in short: as §1
[8] = Formulatability in water at pH 3.6; format: physicochemical; details: read-out: Activity
In short: (§2)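 Formulatability in mg/mL, tested in three vehicles: water at pH 3.6, 10% β-HP-CD at pH 3.6, and 20% HP-β-CD at pH 7.0.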

[9] = Formulatability in 10% beta-HP-CD at pH 3.6; format: physicochemical; details: read-out: Activity; in short: as §2
[10] = Formulatability in 20% beta-HP-CD at pH 7.0; format: physicochemical; details: read-out: Activity; in short: as §2
Cytochrome P450 2C19 = Cytochrome P450 2C19 (Homo sapiens, UniProt P33261); test: Inhibition of CYP2C19 in human liver microsomes; format: ADME
Chain of Cytochrome P450 2C19 (P33261 whole entry): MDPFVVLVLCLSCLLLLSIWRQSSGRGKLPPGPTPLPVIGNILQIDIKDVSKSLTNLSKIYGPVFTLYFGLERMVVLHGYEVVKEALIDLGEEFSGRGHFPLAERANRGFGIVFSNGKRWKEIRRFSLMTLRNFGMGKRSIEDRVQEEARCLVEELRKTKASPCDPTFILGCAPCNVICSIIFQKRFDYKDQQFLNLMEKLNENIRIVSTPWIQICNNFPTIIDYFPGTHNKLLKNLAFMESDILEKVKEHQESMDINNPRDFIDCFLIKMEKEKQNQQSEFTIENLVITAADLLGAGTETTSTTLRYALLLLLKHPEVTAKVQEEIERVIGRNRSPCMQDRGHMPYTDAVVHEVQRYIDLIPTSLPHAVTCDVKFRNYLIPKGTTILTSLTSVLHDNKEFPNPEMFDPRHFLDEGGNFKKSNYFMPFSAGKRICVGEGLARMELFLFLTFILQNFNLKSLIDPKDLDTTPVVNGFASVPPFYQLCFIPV
In short: (§3)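 CYP2C19 and 3A4 were tested in a human liver microsomal CYP inhibition assay, with IC50 determination.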

Cytochrome P450 3A4 = Cytochrome P450 3A4 (Homo sapiens, UniProt P08684); test: Inhibition of CYP3A4 in human liver microsomes; format: ADME; in short: as §3
Chain of Cytochrome P450 3A4 (P08684 whole entry): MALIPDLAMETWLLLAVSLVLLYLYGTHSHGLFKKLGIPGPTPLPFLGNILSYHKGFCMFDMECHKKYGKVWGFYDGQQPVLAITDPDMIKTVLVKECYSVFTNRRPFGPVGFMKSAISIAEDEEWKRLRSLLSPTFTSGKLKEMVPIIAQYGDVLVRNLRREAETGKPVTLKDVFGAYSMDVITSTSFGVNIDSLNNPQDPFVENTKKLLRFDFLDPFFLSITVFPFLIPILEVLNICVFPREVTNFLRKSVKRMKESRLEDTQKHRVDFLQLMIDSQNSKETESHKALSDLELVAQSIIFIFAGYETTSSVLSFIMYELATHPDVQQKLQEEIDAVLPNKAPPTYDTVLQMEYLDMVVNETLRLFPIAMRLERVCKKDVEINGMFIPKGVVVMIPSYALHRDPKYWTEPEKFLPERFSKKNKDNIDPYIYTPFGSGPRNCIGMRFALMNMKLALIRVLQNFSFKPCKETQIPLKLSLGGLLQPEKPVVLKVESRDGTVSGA

Salmonella typhimurium = test: Mutagenicity in Salmonella typhimurium at <125 ug/mL by Ames-2 test; format: toxicity, organism-based; details: salmonella enterica subsp. enterica serovar typhimurium
In short: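 In vitro colorimetric bacterial mutagenicity assay, adapted from the AMESII Mutagenicity Assay kit.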

Plasma [11] = test: Plasma concentration in Sprague-Dawley rat at 10 mg/kg, sc after 24 hrs; format: ADME, organism-based; parameters: dose 10 mg/kg, route subcutaneous; details: in vivo, BLD = below limit of detection
In short: (§4)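 Male Sprague-Dawley rats, fed (n = 3), dosed 10 mg/kg s.c. at 1 mg/mL in 20% HP-β-CD, pH 7.0. Plasma (ng/mL) and brain (ng/g) levels were measured at 0.5, 1, 2, 4, 7 and 24 h, each with SD. The brain/plasma ratio is computed at each time point.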

Brain = test: Drug level in Sprague-Dawley rat brain at 10 mg/kg, sc after 24 hrs; format: ADME, organism-based; parameters: dose 10 mg/kg, route subcutaneous; details: in vivo, BLD = below limit of detection; in short: as §4
[12] = Ratio of drug level in brain to plasma of Sprague-Dawley rat at 10 mg/kg, sc after 0.5 hrs; format: ADME, organism-based; parameters: dose 10 mg/kg, route subcutaneous; details: read-out: BPR; in short: as §4
[13] = Ratio of drug level in brain to plasma of Sprague-Dawley rat at 10 mg/kg, sc after 1 hr; format: ADME, organism-based; parameters: dose 10 mg/kg, route subcutaneous; details: read-out: BPR; in short: as §4
[14] = Ratio of drug level in brain to plasma of Sprague-Dawley rat at 10 mg/kg, sc after 2 hrs; format: ADME, organism-based; parameters: dose 10 mg/kg, route subcutaneous; details: read-out: BPR; in short: as §4
[15] = Ratio of drug level in brain to plasma of Sprague-Dawley rat at 10 mg/kg, sc after 4 hrs; format: ADME, organism-based; parameters: dose 10 mg/kg, route subcutaneous; details: read-out: BPR; in short: as §4
[16] = Ratio of drug level in brain to plasma of Sprague-Dawley rat at 10 mg/kg, sc after 7 hrs; format: ADME, organism-based; parameters: dose 10 mg/kg, route subcutaneous; details: read-out: BPR; in short: as §4
[17] = Half life in Sprague-Dawley rat at 2.5 mg/kg, iv; format: ADME, organism-based; parameters: dose 2.5 mg/kg, route intravenous; details: in vivo
In short: (§5)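 Rats received 2.5 mg/kg i.v. Plasma kinetic parameters (t1/2, Cl, Vdss, AUC0-inf) are reported as mean (SD).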

[18] = Clearance in Sprague-Dawley rat at 2.5 mg/kg, iv; format: ADME, organism-based; parameters: dose 2.5 mg/kg, route intravenous; details: in vivo; in short: as §5
[19] = Volume of distribution at steady state in Sprague-Dawley rat at 2.5 mg/kg, iv; format: ADME, organism-based; parameters: dose 2.5 mg/kg, route intravenous; details: in vivo, read-out: Vdss
In short: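 Rats received an intravenous injection at 2.5 mg/kg. Plasma kinetics were followed and parameters reported as mean (SD).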

[20] = AUC (0 to infinity) in Sprague-Dawley rat at 2.5 mg/kg, iv; format: ADME, organism-based; parameters: time infinity, dose 2.5 mg/kg, route intravenous; details: plasma; in short: as §5
[21] = Half life in Sprague-Dawley rat at 10 mg/kg, sc; format: ADME, organism-based; parameters: dose 10 mg/kg, route subcutaneous; details: in vivo
In short: (§6)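 Male Sprague-Dawley rats, fed (n = 3), given 10 mg/kg s.c. as a 1 mg/mL solution in 20% HP-β-CD, pH 7.0. Plasma kinetic parameters are reported as mean (SD).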

[22] = Cmax in Sprague-Dawley rat at 10 mg/kg, sc; format: ADME, organism-based; parameters: dose 10 mg/kg, route subcutaneous; details: in vivo; in short: as §6
[23] = Tmax in Sprague-Dawley rat at 10 mg/kg, sc; format: ADME, organism-based; parameters: dose 10 mg/kg, route subcutaneous; details: in vivo
In short: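 Fed male Sprague-Dawley rats (n = 3) were dosed subcutaneously at 10 mg/kg, formulated at 1 mg/mL in 20% HP-β-CD, pH 7.0. Plasma kinetics were followed and reported as mean (SD).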

[24] = AUC (0 to infinity) in Sprague-Dawley rat at 10 mg/kg, sc; format: ADME, organism-based; parameters: time infinity, dose 10 mg/kg, route subcutaneous; details: plasma; in short: as §6
[25] = Unbound fraction in Sprague-Dawley rat brain at 10 mg/kg, sc; format: ADME, organism-based; parameters: dose 10 mg/kg, route subcutaneous
[26] = Unbound fraction in Sprague-Dawley rat plasma at 10 mg/kg, sc; format: ADME, organism-based; parameters: dose 10 mg/kg, route subcutaneous
Plasma [27] = test: Free drug concentration in Sprague-Dawley rat brain at 10 mg/kg, sc after 1 hr; format: ADME, organism-based; parameters: dose 10 mg/kg, route subcutaneous; details: in vivo
In short: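 Free brain level at 1 h after a 10 mg/kg s.c. dose. Total brain concentration was corrected with the measured unbound brain fraction (Fub) and the unbound fraction to plasma proteins (Fup).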

Rattus norvegicus [28] = test: In-vivo occupancy at PDE2 in sc dosed Wistar rat brain using [3H]labeled compound in presence of 2.5 mg/kg, sc PDE10 inhibitor MP10; format: functional, organism-based; parameters: dose 2.5 mg/kg, route subcutaneous
In short: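 Male Wistar rats (n = 3 per dose) were dosed s.c., co-administered with MP10 at 2.5 mg/kg s.c. Ex vivo autoradiography was done on brain slices with the tritiated compound. Occupancy is the inhibition of specific [3H] binding relative to vehicle-treated animals, and ED50 was derived against dose.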

Rattus norvegicus [29] = test: Increase in cGMP levels in Wistar rat striatum at 10 mg/kg, sc after 1 hr; format: functional; details: route subcutaneous
In short: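 Rats were dosed 10 mg/kg s.c., and striatal cGMP was measured 1 h later against vehicle-dosed animals. Five independent experiments were run (n = 4–5 each), reported as % of vehicle with range.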

Rattus norvegicus [30] = test: Effect on cAMP levels in Wistar rat striatum at 10 mg/kg, sc after 1 hr; format: functional; details: route subcutaneous
[31] = molecular target: Dual specificity calcium/calmodulin-dependent 3',5'-cyclic nucleotide phosphodiesterase 1A (Homo sapiens, UniProt P54750); test: Inhibition of human PDE1A by scintillation counting method
Chain of Dual specificity calcium/calmodulin-dependent 3',5'-cyclic nucleotide phosphodiesterase 1A (P54750 whole entry): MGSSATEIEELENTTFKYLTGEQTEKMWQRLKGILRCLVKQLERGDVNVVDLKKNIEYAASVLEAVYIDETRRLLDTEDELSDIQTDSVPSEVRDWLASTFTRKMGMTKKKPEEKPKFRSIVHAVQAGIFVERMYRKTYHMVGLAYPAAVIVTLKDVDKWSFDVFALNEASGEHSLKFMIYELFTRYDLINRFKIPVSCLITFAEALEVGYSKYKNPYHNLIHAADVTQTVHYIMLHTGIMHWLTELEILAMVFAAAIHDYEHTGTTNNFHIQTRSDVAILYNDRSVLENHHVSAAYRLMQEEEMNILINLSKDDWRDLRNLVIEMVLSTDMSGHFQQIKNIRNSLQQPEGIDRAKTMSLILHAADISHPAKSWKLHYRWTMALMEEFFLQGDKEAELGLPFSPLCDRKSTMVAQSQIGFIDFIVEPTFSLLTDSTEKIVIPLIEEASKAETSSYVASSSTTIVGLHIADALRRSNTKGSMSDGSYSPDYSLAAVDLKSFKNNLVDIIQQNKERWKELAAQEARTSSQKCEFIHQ
In short: (§7)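 IC50 values were calculated from experiments each run at eight concentrations.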

[32] = molecular target: cGMP-inhibited 3',5'-cyclic phosphodiesterase 3B (Homo sapiens, UniProt Q13370); test: Inhibition of human PDE3B by scintillation counting method; in short: as §7
Chain of cGMP-inhibited 3',5'-cyclic phosphodiesterase 3B (Q13370 whole entry): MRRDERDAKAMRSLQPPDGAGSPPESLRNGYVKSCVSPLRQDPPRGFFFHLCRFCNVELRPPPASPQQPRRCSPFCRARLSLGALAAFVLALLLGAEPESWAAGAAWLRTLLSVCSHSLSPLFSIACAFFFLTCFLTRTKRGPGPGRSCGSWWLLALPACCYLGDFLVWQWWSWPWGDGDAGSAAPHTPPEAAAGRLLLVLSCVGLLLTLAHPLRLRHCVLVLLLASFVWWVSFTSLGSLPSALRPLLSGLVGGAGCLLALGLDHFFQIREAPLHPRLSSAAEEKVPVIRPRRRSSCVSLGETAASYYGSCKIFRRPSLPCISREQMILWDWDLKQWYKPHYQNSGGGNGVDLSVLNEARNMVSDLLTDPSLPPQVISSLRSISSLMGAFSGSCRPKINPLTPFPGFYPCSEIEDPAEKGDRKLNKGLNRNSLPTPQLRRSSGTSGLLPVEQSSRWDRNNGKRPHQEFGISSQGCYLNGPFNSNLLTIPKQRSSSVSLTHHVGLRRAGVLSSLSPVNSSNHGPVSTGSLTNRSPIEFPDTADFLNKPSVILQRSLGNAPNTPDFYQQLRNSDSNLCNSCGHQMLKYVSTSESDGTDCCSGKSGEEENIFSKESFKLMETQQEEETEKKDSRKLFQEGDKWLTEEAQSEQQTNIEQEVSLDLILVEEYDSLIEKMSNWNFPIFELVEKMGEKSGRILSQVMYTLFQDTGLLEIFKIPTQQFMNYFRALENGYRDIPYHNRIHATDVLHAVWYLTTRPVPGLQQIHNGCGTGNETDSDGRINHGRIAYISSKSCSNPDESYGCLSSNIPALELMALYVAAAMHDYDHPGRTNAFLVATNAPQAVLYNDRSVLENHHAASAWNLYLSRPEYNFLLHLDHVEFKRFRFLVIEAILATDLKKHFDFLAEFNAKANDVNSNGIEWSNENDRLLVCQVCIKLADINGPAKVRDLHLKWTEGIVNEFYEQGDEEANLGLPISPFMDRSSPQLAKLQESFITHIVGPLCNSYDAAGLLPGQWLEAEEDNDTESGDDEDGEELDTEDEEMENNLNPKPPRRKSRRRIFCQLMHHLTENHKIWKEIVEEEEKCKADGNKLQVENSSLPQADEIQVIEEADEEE

[33] = molecular target: 3',5'-cyclic-AMP phosphodiesterase 4D (Homo sapiens, UniProt Q08499); test: Inhibition of human PDE4D by scintillation counting method; in short: as §7
[34] = molecular target: cGMP-specific 3',5'-cyclic phosphodiesterase (Homo sapiens, UniProt O76074); test: Inhibition of human PDE5A3 expressed in Sf9 cells by scintillation counting method; in short: as §7
Phosphodiesterase 6 = test: Inhibition of human PDE6AB expressed in Sf9 cells by scintillation counting method; in short: as §7
[35] = molecular target: Dual 3',5'-cyclic-AMP and -GMP phosphodiesterase 11A (Homo sapiens, UniProt Q9HCR9); test: Inhibition of human PDE11A4 expressed in Sf9 cells by scintillation counting method; in short: as §7
Chain of Dual 3',5'-cyclic-AMP and -GMP phosphodiesterase 11A (Q9HCR9 whole entry): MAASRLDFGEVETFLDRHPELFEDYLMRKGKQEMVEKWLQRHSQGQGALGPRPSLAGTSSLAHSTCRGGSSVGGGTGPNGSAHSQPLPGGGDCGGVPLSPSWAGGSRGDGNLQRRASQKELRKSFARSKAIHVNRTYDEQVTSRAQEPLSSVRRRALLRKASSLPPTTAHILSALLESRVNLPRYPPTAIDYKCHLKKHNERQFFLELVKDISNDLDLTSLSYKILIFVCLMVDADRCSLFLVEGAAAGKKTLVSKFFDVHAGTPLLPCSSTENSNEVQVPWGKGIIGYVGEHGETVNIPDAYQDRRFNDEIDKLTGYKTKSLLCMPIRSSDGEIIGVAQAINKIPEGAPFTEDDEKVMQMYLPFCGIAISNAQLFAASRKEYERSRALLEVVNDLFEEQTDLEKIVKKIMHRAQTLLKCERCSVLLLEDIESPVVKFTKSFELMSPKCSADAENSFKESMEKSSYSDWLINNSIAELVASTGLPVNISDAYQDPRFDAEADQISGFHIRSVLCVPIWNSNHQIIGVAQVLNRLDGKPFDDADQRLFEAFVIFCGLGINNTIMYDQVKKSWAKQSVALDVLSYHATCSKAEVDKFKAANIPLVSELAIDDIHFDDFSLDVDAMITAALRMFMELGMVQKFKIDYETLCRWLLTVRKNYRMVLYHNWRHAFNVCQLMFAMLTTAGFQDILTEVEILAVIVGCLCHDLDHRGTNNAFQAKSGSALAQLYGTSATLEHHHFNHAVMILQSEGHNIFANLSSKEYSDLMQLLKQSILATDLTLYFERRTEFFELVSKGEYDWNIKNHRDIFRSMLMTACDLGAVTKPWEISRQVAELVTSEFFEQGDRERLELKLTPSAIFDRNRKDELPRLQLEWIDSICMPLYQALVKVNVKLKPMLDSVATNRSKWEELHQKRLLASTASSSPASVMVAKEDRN

[36] = molecular target: High affinity 3',5'-cyclic-AMP phosphodiesterase 7A (Homo sapiens, UniProt Q13946)
Chain of High affinity 3',5'-cyclic-AMP phosphodiesterase 7A (Q13946 whole entry): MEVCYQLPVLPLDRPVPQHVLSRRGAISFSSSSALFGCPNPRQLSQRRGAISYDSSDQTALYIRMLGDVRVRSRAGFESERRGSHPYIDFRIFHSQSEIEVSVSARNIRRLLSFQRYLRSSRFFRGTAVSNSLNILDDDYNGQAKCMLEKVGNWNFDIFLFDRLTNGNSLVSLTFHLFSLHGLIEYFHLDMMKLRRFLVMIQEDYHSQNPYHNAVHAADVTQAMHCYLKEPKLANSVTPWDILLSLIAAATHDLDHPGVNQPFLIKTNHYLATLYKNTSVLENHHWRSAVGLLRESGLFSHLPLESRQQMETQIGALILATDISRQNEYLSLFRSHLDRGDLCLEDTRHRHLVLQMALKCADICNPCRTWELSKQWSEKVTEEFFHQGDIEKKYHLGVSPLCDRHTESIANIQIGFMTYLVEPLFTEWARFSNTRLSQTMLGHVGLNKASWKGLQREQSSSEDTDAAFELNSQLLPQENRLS

[37] = molecular target: High affinity cGMP-specific 3',5'-cyclic phosphodiesterase 9A (Homo sapiens, UniProt O76083)
Chain of High affinity cGMP-specific 3',5'-cyclic phosphodiesterase 9A (O76083 whole entry): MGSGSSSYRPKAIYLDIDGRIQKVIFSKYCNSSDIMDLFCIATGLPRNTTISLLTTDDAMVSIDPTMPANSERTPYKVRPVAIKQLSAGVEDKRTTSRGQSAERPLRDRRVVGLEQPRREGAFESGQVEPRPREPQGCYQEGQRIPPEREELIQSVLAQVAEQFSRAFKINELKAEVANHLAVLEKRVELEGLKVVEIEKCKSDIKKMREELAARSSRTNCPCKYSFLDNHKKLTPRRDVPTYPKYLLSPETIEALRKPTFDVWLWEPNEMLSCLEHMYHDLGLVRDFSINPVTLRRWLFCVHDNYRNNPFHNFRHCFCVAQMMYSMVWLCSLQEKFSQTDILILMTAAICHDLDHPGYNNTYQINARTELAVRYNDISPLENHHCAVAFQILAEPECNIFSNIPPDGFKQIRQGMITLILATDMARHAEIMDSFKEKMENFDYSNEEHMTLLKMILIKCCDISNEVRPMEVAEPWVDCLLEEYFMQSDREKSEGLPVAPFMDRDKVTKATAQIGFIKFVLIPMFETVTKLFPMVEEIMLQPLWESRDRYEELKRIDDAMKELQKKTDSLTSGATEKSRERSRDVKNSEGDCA

Kp at 0.5 h [1]: 0.05 | concentration at 0.5 h [2]: 72.9 ng/mL | concentration at 0.5 h [3]: 3.6 ng/g
SMILES: COc1ccc(Cc2nn3c([C@@H](CCCc4ccccc4)[C@@H](C)O)nc(C)c3c(=O)[nH]2)cc1OC

IC50 [5]: 0.106 µM
SMILES: COc1ccc(Cl)c(-c2nnc3c(C)nc4ccc(CN5CCOCC5)cc4n23)c1

The next lines start with the compound.

SMILES: Cc1nc2ccc(CN3CCOCC3)cc2n2c(-c3ccccc3Cl)nnc12
Ratio IC50 [4]: 13

SMILES: Cc1nc2ccc(CN3CCOCC3)cc2n2c(-c3cncc(OC(C)C)c3)nnc12
IC50 [5]: > 10 µM

SMILES: CCCCOc1cncc(-c2nnc3c(C)nc4ccc(CN5CCOCC5)cc4n23)c1
remaining at 0.25 h [6]: 0% | remaining at 0.25 h [7]: 0% | solubility [8]: 4 mg/mL (≈ 9.25 mM) | solubility [9]: 15 mg/mL (≈ 34.7 mM) | solubility [10]: 16 mg/mL (≈ 37 mM) | IC50 (Cytochrome P450 2C19): > 10 µM | IC50 (Cytochrome P450 3A4): > 10 µM | Activity (Salmonella typhimurium): Non-toxic | Cp (Plasma [11]): BLD | Drug uptake (Brain): BLD | Kp at 0.5 h [12]: 1.4 | Kp at 1 h [13]: 1.1 | Kp at 2 h [14]: 1.1 | Kp at 4 h [15]: 1.1 | Kp at 7 h [16]: 0.93 | half-life [17]: 18.6 min | clearance [18]: 130 mL/min/kg | Vd [19]: 2.7 L/kg | AUC(0-inf) [20]: 305 ng·h/mL | half-life [21]: 60 min | Cmax [22]: 658 ng/mL | Tmax [23]: 40.2 min | AUC(0-inf) [24]: 1670 ng·h/mL | fraction unbound [25]: 0.14 | fraction unbound [26]: 0.31 | Drug uptake(free) (Plasma [27]): 67 nM | EC50 (Rattus norvegicus [28]): 0.021 µM | ED50 (Rattus norvegicus [28]; sc, route subcutaneous): 4.3 mg/kg | Activity (Rattus norvegicus [29]): 251% | Activity (Rattus norvegicus [30]): 109% | IC50 [31]: > 10 µM | IC50 [32]: > 10 µM | IC50 [33]: > 10 µM | IC50 [34]: > 10 µM | IC50 (Phosphodiesterase 6): > 10 µM | IC50 [35]: 2.14 µM | IC50 [36]: > 10 µM | IC50 [37]: > 10 µM
